Shown are actives, neighbours in structure and some others; about 2.3% of the full set was active somewhere.
SUMO1 PPI mod – alters human SUMO1 binding to SIM partners; P63165; SUMO1 binding to a labelled peptide, TR-FRET, 1 h; inhibition, % at 20 µM; 0.33% of 360,000 active; AID 602429; in the data active means inhibition above about 37%
Target sequence (P63165 whole entry, looked up): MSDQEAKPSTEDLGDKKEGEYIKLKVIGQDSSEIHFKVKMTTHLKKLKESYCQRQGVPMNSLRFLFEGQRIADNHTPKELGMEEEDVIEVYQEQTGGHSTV
DNMT1 block – blocks human DNA methyltransferase DNMT1; 0.83% of 360,000 active; P26358; DNMT1 molecular beacon, Hinp1I cleavage, fluorescence; inhibition (reported as % activation of signal), % at 10 µM; in the data active means inhibition above about 50%
Rpn11 block – inhibitors of human proteasome Rpn11; O00487; inhibition, % at 20 µM; 0.59% of 360,000 active; human 26S proteasome, Ub4-pepOG fluorescence polarization; 20S core pre-blocked with epoxomicin;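 active means inhibition at 20 µM, scaled to each plate's controls, above about 33%, limit read from the data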
Target sequence (O00487 whole entry, looked up): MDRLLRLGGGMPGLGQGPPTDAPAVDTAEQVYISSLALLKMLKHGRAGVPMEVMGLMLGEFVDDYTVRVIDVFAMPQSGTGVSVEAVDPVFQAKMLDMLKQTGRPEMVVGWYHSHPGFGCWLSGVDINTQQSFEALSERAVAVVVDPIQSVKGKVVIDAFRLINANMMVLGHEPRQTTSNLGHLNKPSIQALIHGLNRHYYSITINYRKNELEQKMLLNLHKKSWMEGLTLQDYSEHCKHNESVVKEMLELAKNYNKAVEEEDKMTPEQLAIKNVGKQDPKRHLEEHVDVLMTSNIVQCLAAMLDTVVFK
STEP inh – blocks human striatal-enriched tyrosine phosphatase. P54829. recombinant STEP, OMFP fluorogenic substrate, fluorescence. inhibition, % at 20 µM. 0.25% of 360,000 active;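 active means inhibition at 20 µM, scaled per plate between control wells, above about 37%, limit read from the data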;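 further: 0% = DMSO with enzyme and substrate and 100% = substrate only without enzyme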
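Test system: STEP tyrosine phosphatase / Reagent: OMFP at 25 µM / Doses: 20 µM, 1% DMSO / Read-out: percent inhibition scaled to no-enzyme and uninhibited-enzyme controls, plate-pattern corrected / Detection: FITC-channel fluorescence of OMFP product / Medium: Bis-Tris buffer pH 6.0, 2.5 mM DTT, 0.005% Tween 20 / Schedule: 20 min at room temperature, dark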
LMPTP inh – LMPTP (human) inhibition; recombinant LMPTP-A, OMFP fluorogenic substrate, fluorescence intensity; 0.22% of 360,000 active; AID 651560; inhibition, % at 20 µM;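 active means compounds that cut the enzyme signal by at least half of the control window in the single-dose screen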;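 further: plate controls were DMSO wells with enzyme plus substrate for no effect and substrate without enzyme for full effect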
Target sequence (P24666 whole entry, looked up): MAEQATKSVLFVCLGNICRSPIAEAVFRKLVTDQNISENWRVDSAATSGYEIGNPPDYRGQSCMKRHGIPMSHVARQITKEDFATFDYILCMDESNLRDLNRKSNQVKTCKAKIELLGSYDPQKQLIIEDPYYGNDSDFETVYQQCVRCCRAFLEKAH
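Assay system: LMPTP-A phosphatase enzyme | Input: 0.625 nM enzyme | Also added: Fluorogenic phosphatase substrate OMFP at 400 µM final | Compound dosing: One test concentration per compound, 20 µM, with 3% DMSO overall | Schedule: 50 min enzyme reaction at room temperature, protected from light | Signal: Fluorescence intensity | Benchmarks: no-enzyme and uninhibited controls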
Scp-1 inhibitor – blocks human Scp-1 phosphatase activity; Q9GZU7; inhibition, % at 20 µM; 0.88% of 340,000 active; Recombinant Scp1, phosphopeptide, malachite green phosphate absorbance;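 active means inhibition above about 50% at 20 µM, limit read from the data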;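 further: plate controls were DMSO wells with enzyme for no effect and wells lacking enzyme for full effect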
Target sequence (Q9GZU7 76-261 limits assumed): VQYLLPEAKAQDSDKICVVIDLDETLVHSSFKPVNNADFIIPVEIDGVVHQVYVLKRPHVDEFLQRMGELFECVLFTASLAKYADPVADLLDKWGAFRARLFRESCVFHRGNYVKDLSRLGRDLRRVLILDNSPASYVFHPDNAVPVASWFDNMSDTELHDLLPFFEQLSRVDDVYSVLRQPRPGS
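Assay system: SCP-1 catalytic fragment, aa 76-261 | Buffer or medium: Tris acetate buffer pH 5.5 with MgCl2 and Tween-20 | Compound: One concentration, 20 µM, with 1.0% DMSO | Also added: Phospho 17-mer peptide substrate | Signal: Absorbance at 630 nm | Incubation: 45 min enzyme reaction at room temperature | Measure: % inhibition of SCP-1 phosphate liberation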
Beacon interf DR – counter-screen for DNMT1 inhibitors: spectral interference, dose response | shares compounds with DNMT1 block | IC50, µM | molecular beacon fluorescence | 200 tested, under 10 active | AID 602382; call rule not given here
DNMT1 confirm – confirmation of human DNMT1 inhibitors; 8% of 2,300 active; shares compounds with DNMT1 block; inhibition, % at 10 µM; DNMT1 molecular beacon HinP1I cleavage, fluorescence;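 active means average inhibition of at least 30% in the single-concentration confirmation test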
DNMT1 interf – beacon fluorescence artifact counter-screen; shares compounds with DNMT1 block; 1% of 2,300 active; activation (fluorescence interference), % at 10 µM; DNMT1 molecular beacon spectral interference counterscreen, fluorescence 485/520;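 active means activation of at least 30% at 10 µM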;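 further: DNMT1 catalytic domain with a HinP1I cleavage step and a FAM/dabcyl DNA beacon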
* hit, by the source's call; . = not tested or not shown.

SMILES | SUMO1 PPI mod | DNMT1 block | Rpn11 block | STEP inh | LMPTP inh | Scp-1 inhibitor | DNMT1 confirm | DNMT1 interf | others
N#Cc1c(N)nc2c(c1N)CC(CCl)O2 (stereo unspecified) | 12.5 | 93.2* | -7.3 | -1.3 | 4.4 | -4.9 | 4.4 | 5.2
Cc1ccc(N(CC(=O)NC2CCCCC2)S(=O)(=O)c2cccs2)cc1 | 4.3 | 2.1 | -0.5 | -0.6 | -0.3 | -9.1 | . | .
Clc1cccc(Cl)c1Cn1cnc2c(NCc3ccco3)ncnc21 | -3.3 | -1.8 | -6.9 | 0.5 | 4.0 | 2.2 | . | .
Cc1cccc2sc(NNC(=O)c3cc(-c4cccs4)nc4ccccc34)nc12 | 1.9 | 68.7* | 15.7 | 0.5 | 1.4 | 6.6 | 2.2 | 1.4
Cc1ccc(N=C2NC(=O)CS2)cc1C | 1.1 | 1.7 | -2.1 | -2.9 | 0.0 | -3.5 | . | .
CCCCn1c(N)c(N(CCC(C)C)C(=O)c2ccc(-c3ccc([N+](=O)[O-])cc3)o2)c(=O)[nH]c1=O | -9.2 | 84.3* | 6.6 | 2.5 | -3.9 | -7.3 | 0.0 | 6.9
CC(=O)N(CN1C(=O)c2ccccc2C1=O)c1cccc(C)c1 | -8.7 | -1.6 | -2.2 | -3.0 | 0.9 | -2.2 | . | .
Cn1c(=O)n(C)c2cc3[nH]cnc3cc21 | 1.6 | -0.8 | 1.2 | 1.8 | -0.5 | -12.3 | . | .
O=C(COC(=O)c1cc(=O)[nH]c2ccccc12)NC1CCCCC1 | -15.0 | 0.8 | -1.3 | 12.6 | 0.3 | 2.6 | . | .
O=C(CN1C(=O)/C(=C/c2ccc(Cl)cc2)SC1=S)NC1C=CS(=O)(=O)C1 (stereo unspecified) | -13.1 | 65.5* | -0.9 | 0.6 | 7.0 | 4.5 | 5.8 | 2.5
CC(/C=N/n1c(-c2ccc(C)cc2)n[nH]c1=S)=C\c1ccco1 | -5.1 | 2.8 | 6.0 | 1.8 | 1.4 | 7.3 | . | .
CCc1nn(CC(=O)NCCCc2ccccc2)c(=O)c2cc3cc(F)ccc3n12 | 5.1 | 50.9* | -1.7 | 1.4 | 3.0 | -4.7 | -0.1 | -0.5
C[N+]1(C2CCC3CCC2C3O)CCCC1 (stereo unspecified) | 5.9 | 4.1 | -1.8 | -2.1 | -1.7 | 5.5 | . | .
Cn1c(O)c(N=NC(=O)c2ccccc2O)c2ccccc21 | -12.6 | 0.7 | 0.1 | 1.1 | 3.6 | 26.2 | . | .
CCCOc1ccc(Cc2nn3c(=O)/c(=C/c4ccco4)sc3nc2=O)cc1 | 8.3 | 86.5* | -0.8 | 5.7 | 5.8 | 30.7 | 4.9 | 4.3
Cc1ccc(NC(=O)Cn2cnc(C(=O)Nc3ccc(C)c(C)c3)n2)cc1C | -2.5 | 51.8* | -6.7 | 1.1 | -0.5 | 4.1 | 1.9 | 3.0
Cc1cc(=O)n(Nc2ccccc2)c(O)c1C#N | 9.5 | -1.5 | -6.6 | 2.5 | 0.3 | . | . | .
CCOC(=O)/C=c1\s/c(=C\c2ccc3cc(OC)ccc3c2)c(=O)n1CC(=O)NCC1CCCO1 (stereo unspecified) | -1.2 | 58.5* | . | -3.4 | -0.9 | -8.1 | 6.6 | -1.3
O=C(Nc1ccc2oc(-c3ccccc3F)nc2c1)c1cncc(Br)c1 | -0.4 | 62.2* | 9.3 | 13.8 | 31.9 | 47.1 | 1.7 | 1.9
CC(=O)OCCc1c2ccccc2c(CCCN(C)C)c2ccccc12 | -46.0 | 51.5* | 11.4 | 0.5 | 2.9 | -9.8 | 3.1 | 1.9
Nc1nnnn1/N=C/c1ccccc1OCc1ccc(Cl)cc1Cl | 0.4 | 52.3* | 14.5 | -3.4 | 1.0 | -5.6 | 6.5 | 4.6
Cc1cc(C)n2nc(C(=O)OCC(=O)NCc3ccc(F)cc3)nc2n1 | 2.0 | 2.3 | -2.4 | 0.7 | -0.2 | 0.5 | . | .
COc1ccc(/C=N/Nc2cc(N(C)C)nc(N(C)C)n2)cc1 | -6.3 | 51.5* | 2.8 | 4.7 | 6.4 | -2.0 | -3.5 | -10.7
COc1cc([N+](=O)[O-])ccc1-c1ccc(/C=C2\C(=O)ON=C2c2ccccc2)o1 | 64.1* | 80.0* | 15.8 | 4.1 | 3.2 | 3.1 | 17.8 | -5.9
CCn1c(C)c(CS(=O)(=O)c2ccccc2)[nH]c1=O | -3.3 | 1.0 | -3.1 | 2.2 | 1.4 | 2.5 | . | .
SMILES | SUMO1 PPI mod | DNMT1 block | Rpn11 block | STEP inh | LMPTP inh | Scp-1 inhibitor | DNMT1 confirm | DNMT1 interf | others
N/C(COc1cc(Cl)cc(Cl)c1)=N\O | 3.9 | 2.1 | -0.4 | -0.4 | -0.9 | -10.5 | . | .
CN(/N=C/c1c[nH]c2ccccc12)c1cnn(-c2ccc(F)c(Cl)c2)c(=O)c1Cl | -1.3 | 111.1* | . | -2.9 | 1.2 | 2.5 | 2.9 | 7.5
Cc1cccc(OCC(=O)Nc2ccc(N3CCCC3)cc2)c1C | -26.1 | 58.9* | 4.6 | 2.7 | 3.3 | -6.6 | 20.7 | -5.1 | Beacon interf DR=>99
COc1cc(/C=C2/SC(=O)N(Cc3ccccc3Cl)C2=O)ccc1OCc1ccncc1 | 0.3 | 63.9* | 3.2 | -1.2 | -0.2 | 17.5 | 7.2 | 8.5
CCCCN(C(=O)c1cc(-c2ccco2)nc2ccccc12)c1c(N)n(CCCC)c(=O)[nH]c1=O | 1.2 | 33.6 | -33.4 | 2.1 | 13.3 | . | . | .
Cc1onc(-c2ccccc2)c1NC(=O)N(CCC#N)Cc1cccs1 | 0.6 | 1.7 | -0.1 | 0.2 | -1.2 | -2.2 | . | .
Cc1cccc(-c2n[nH]c(=S)n2/N=C/C=C/c2ccco2)c1 | 7.7 | 66.2* | 9.3 | 3.8 | 15.8 | -22.6 | 1.7 | 3.6
O=C(c1cnn(C(=O)CN2CCCC2=O)c1)c1ccccc1O | 0.7 | -1.5 | -6.7 | 1.4 | -1.7 | -8.2 | . | .
CCOc1ccc2nc(NC(=O)CN3CCN(C)CC3)sc2c1 | 0.3 | 72.5* | 8.8 | -0.2 | 2.7 | 4.6 | 3.0 | 5.2
Cc1onc(-c2ccccc2)c1C(=O)NCCc1ccncc1 | 0.7 | -0.5 | -14.9 | -3.4 | 1.2 | 15.6 | . | .
O=S(=O)(Nc1ccc(-n2cnnn2)cc1)c1ccc(F)c(F)c1F | -2.2 | -0.3 | 8.4 | -2.3 | -2.1 | 5.8 | . | .
COc1ccc(/C=C2/C(=O)N(c3nc4ccccc4s3)N=C2CSc2ccc(Cl)cc2)cc1 | 25.8 | 65.1* | 33.3 | 3.7 | 22.2 | 7.5 | 53.6* | -4.1 | Beacon interf DR=>99
CCOc1ccc(N2CC(C(=O)Nc3nnc(Cc4ccccc4)s3)CC2=O)cc1 (stereo unspecified) | 0.1 | -1.7 | 3.2 | 1.4 | 0.2 | -5.5 | . | .
Cc1ccc(S(=O)(=O)n2nc(-c3ccco3)nc2N)cc1 | -1.7 | -2.9 | 3.8 | -3.1 | 0.1 | -6.9 | . | .
